Laboratory results reported in ChEMBL document CHEMBL1143320, “Benzyldihydroxyoctenone, a novel anticancer agent, induces apoptosis via mitochondrial-mediated pathway in androgen-sensitive LNCaP prostate cancer cells” (Bioorg Med Chem Lett, 2009).
Activity calls are given as the source filed them.

Experiments:
Assay type in all cases: functional, cell-based
[1] = test system: LNCaP; assay: Cell cycle arrest in human LNCAP cells assessed as accumulation at subG1 phase at 30 uM by flow cytometry; conditions: TDE = time-dependent effect
Method in brief: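 LNCaP cells exposed for various times, then fixed nuclei stained with propidium iodide. DNA content read by flow cytometry, 10,000 nuclei per sample. Sub-G1 fraction reported as means ± SD of three separate experiments.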

[2] = test system: LNCaP; assay: Induction of apoptosis in human LNCAP cells assessed as DNA fragmentation at 30 uM by TUNEL assay
Method in brief: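 Cells were treated for the indicated times, then fixed and permeabilized. They were stained with fluorescent TUNEL reagent and analysed by flow cytometry for DNA fragmentation.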

[3] = test system: LNCaP; assay: Induction of apoptosis in human LNCAP cells assessed as procaspase-3 cleavage at 30 uM after 24 hrs by Western blot
Method in brief: (§1)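 Cells were treated for various times and total cell lysates prepared. Lysates were resolved on 8–14% polyacrylamide gels and immunoblotted with an antibody to each protein, with b-actin as internal control.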

[4] = test system: LNCaP; assay: Induction of apoptosis in human LNCAP cells assessed as decrease in procaspase-8 expression at 30 uM after 24 hrs by Western blot; method in brief: as §1
[5] = test system: LNCaP; assay: Induction of apoptosis in human LNCAP cells assessed as decrease in procaspase-9 expression at 30 uM after 24 hrs by Western blot; method in brief: as §1
[6] = test system: LNCaP; assay: Induction of apoptosis in human LNCAP cells assessed as procaspase-8 cleavage at 30 uM by Western blot; conditions: TDE = time-dependent effect; method in brief: as §1
[7] = test system: LNCaP; assay: Induction of apoptosis in human LNCAP cells assessed as PARP cleavage at 30 uM after 24 hrs by Western blot; method in brief: as §1
[8] = test system: LNCaP; assay: Induction of apoptosis in human LNCAP cells assessed as increase in mitochondrial cytochrome C release at 30 uM after 24 hrs by Western blot; method in brief: as §1
[9] = test system: LNCaP; assay: Induction of apoptosis in human LNCAP cells assessed as decrease in Bcl2 levels at 30 uM after 48 hrs by Western blot; method in brief: as §1
[10] = test system: LNCaP; assay: Induction of apoptosis in human LNCAP cells assessed as decrease in Bcl-XL levels at 30 uM after 24 hrs by Western blot; method in brief: as §1
[11] = test system: LNCaP; assay: Induction of apoptosis in human LNCAP cells assessed as inhibition of AR protein expression at 30 uM by Western blot; conditions: TDE = time-dependent effect
[12] = test system: LNCaP; assay: Induction of apoptosis in human LNCAP cells assessed as inhibition of PSA protein expression at 30 uM by Western blot; conditions: TDE = time-dependent effect
[13] = test system: LNCaP; assay: Induction of apoptosis in human LNCAP cells assessed as inhibition of DHT-induced AR protein expression at 30 uM after 24 hrs by Western blot
Method in brief: (§2)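 LNCaP cells were grown 48 h in RPMI 1640 with 10% FBS, then exposed 24 h to compound given in ethanol. This was followed by 2 h with or without DHT (0.1 and 1 nM). Lysate protein was measured by BCA, run on SDS–PAGE and blotted to nitrocellulose. Blots were probed with primary and peroxidase-conjugated secondary antibodies, with chemiluminescent detection.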

[14] = test system: LNCaP; assay: Induction of apoptosis in human LNCAP cells assessed as inhibition of DHT-induced PSA protein expression at 30 uM after 24 hrs by Western blot; method in brief: as §2
[15] = test system: LNCaP; assay: Induction of apoptosis in human LNCAP cells assessed as inhibition of AR mRNA transcription at 30 uM after 24 hrs by RT-PCR
Method in brief: (§3)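 Cells were treated as for the blots (24 h compound, then DHT 1.0 nM or none). Total RNA (2 µg) was reverse-transcribed and AR and PSA were quantified by real-time PCR. Relative levels were calculated by the comparative threshold cycle method, with GAPDH as housekeeping gene.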

[16] = test system: LNCaP; assay: Induction of apoptosis in human LNCAP cells assessed as inhibition of AR mRNA transcription at 30 uM after 24 hrs by RT-PCR in presence of DHT; method in brief: as §3
[17] = test system: LNCaP; assay: Induction of apoptosis in human LNCAP cells assessed as inhibition of PSA mRNA transcription at 30 uM after 24 hrs by RT-PCR; method in brief: as §3
[18] = test system: LNCaP; assay: Induction of apoptosis in human LNCAP cells assessed as inhibition of PSA mRNA transcription at 30 uM after 24 hrs by RT-PCR in presence of DHT; method in brief: as §3

Measured: Activity

C/C=C(\Cc1ccccc1)C(=O)CC(O)CCO (stereo not drawn)
active: [1] tde | [2] | [3] | [4] | [5] | [6] tde | [7] | [8] | [9] | [10] | [11] tde | [12] tde | [13] | [14] | [15] | [16] | [17] | [18]
